Test results taken from ChEMBL document CHEMBL4196073, “The aminopyridine-3,5-dicarbonitrile core for the design of new non-nucleoside-like agonists of the human adenosine A2B receptor” (Eur J Med Chem, 2018).
Calls of active or inactive are those of the source. The calls are words filed in the database; no cut-off is given here.

Columns and labels:
[1] = target: T1, Adenosine receptor A1 (Homo sapiens, UniProt P30542); assay: Displacement of [3H]DPCPX from human adenosine A1 receptor expressed in CHO cell membranes after 90 mins by scintillation counting analysis
T1 sequence (P30542 whole entry): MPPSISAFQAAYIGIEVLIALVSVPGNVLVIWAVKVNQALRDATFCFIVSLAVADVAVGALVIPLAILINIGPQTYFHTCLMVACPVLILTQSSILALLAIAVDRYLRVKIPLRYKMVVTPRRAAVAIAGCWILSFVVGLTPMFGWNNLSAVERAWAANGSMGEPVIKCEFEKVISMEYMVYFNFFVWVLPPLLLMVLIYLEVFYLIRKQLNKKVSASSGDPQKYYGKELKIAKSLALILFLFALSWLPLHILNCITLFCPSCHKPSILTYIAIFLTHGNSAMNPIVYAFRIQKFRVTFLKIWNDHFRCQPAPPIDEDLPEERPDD
In short: (§1)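 Hypotonic-lysed (5 mM Tris HCl, 1 mM EDTA, pH 7.4), 40000 g pelleted hA1-CHO membranes, 50 µg protein/100 µl, with 1 nM [3H]DPCPX, 90 min, 25°C, 50 mM Tris HCl pH 7.4; nonspecific with 1 µM DPCPX; GF/B filtration, scintillation. Ki via Cheng–Prusoff, four assays in triplicate; I% at 1 μM.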

[2] = target: T2, Adenosine receptor A2a (Homo sapiens, UniProt P29274); assay: Displacement of [3H]-ZM241385 from human adenosine A2A receptor expressed in CHO cell membranes at 1 uM after 60 mins by scintillation counting analysis
T2 sequence (P29274 whole entry): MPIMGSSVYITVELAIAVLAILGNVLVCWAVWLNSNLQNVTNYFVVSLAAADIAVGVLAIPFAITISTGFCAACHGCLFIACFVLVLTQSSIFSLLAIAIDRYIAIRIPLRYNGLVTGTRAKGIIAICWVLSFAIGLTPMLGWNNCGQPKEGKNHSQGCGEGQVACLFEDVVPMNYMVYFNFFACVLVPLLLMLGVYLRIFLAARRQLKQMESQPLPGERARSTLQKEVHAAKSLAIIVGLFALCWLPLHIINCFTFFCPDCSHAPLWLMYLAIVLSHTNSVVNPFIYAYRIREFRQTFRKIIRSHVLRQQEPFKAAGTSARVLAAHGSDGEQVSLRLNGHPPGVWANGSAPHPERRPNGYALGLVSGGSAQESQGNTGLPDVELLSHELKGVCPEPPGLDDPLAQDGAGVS

[3] = target: T3, Adenosine receptor A3 (Homo sapiens) (UniProt P0DMS8); assay: Displacement of [125I]-ABMECA from human adenosine A3 receptor expressed in CHO cell membranes at 1 uM after 120 mins by scintillation counting analysis
T3 sequence (whole entry): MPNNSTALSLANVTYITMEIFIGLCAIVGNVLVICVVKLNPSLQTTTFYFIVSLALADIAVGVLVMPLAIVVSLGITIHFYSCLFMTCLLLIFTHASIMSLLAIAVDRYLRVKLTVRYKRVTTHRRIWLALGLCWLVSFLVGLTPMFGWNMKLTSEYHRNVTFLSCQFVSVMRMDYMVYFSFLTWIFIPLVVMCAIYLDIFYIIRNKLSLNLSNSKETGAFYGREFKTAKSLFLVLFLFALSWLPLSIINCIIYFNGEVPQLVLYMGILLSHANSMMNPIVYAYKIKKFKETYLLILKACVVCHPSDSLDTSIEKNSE
In short: (§2)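 Membranes of hA3-CHO cells, 50 µg protein/100 µl, incubated 120 min at 4°C with 0.5 nM [125I]AB-MECA in 50 mM Tris HCl pH 7.4, 10 mM MgCl2, 1 mM EDTA; 1 µM AB-MECA for nonspecific; filter separation, counted. Ki by Cheng–Prusoff, four assays in triplicate; I% at 1 μM.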

[4] = target: T4, Adenosine receptor A2b (Homo sapiens, UniProt P29275); assay: Agonist activity at human adenosine A2B receptor expressed in CHO cell membranes assessed as induction of cAMP accumulation by AlphaScreen assay; type: functional, cell-based
T4 sequence (P29275 whole entry): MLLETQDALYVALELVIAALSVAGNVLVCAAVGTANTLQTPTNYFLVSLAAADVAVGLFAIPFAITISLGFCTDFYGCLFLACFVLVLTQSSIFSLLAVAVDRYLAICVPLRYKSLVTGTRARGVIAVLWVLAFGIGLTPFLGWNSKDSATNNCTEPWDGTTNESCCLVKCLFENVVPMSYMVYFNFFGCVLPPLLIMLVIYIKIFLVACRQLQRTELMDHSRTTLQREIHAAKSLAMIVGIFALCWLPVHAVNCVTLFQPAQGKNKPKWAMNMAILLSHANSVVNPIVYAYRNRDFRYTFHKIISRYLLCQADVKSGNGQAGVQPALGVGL
In short: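 Intact hA2B-transfected CHO cells, trypsin-detached, stimulated in HBSS/5 mM HEPES/0.5 mM Ro 20-1724/0.1% BSA with compound alone at 1 nM–1 μM; cAMP read by AlphaScreen kit; EC50 from four separate assays each in triplicate, mean ± SEM.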

[5] = target: T5, Adenosine receptor A2b (Homo sapiens) (UniProt P29275); assay: Agonist activity at human adenosine A2B receptor expressed in CHO cell membranes assessed as induction of cAMP accumulation at 1 uM by AlphaScreen assay relative to NECA; type: functional, cell-based
T5 sequence (whole entry): T4 sequence (P29275 whole entry)
In short: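 Whole adherent hA2B-transfected CHO cells (DMEM/F12, 10% FCS, G418), trypsin-detached, in HBSS with 5 mM HEPES, 0.5 mM Ro 20-1724, 0.1% BSA; test compound at 1 μM alone; cAMP by AlphaScreen; efficacy expressed relative to NECA 1 μM taken as 100%.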

[6] = target: T5, Adenosine receptor A2b (Homo sapiens); assay: Antagonist activity at human adenosine A2B receptor expressed in CHO cell membranes assessed as inhibition of NECA-stimulated cAMP accumulation at 1 uM by AlphaScreen assay; type: functional, cell-based
In short: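 hA2B-transfected CHO cells in HBSS, 5 mM HEPES, 0.5 mM Ro 20-1724, 0.1% BSA; compound at 1 μM given with NECA 100 nM; cAMP production measured by AlphaScreen.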

[7] = target: T2, Adenosine receptor A2a; assay: Displacement of [3H]-ZM241385 from human adenosine A2A receptor expressed in CHO cell membranes after 60 mins by scintillation counting analysis
[8] = target: T6, Adenosine receptor A1 (Homo sapiens) (UniProt P30542); assay: Displacement of [3H]DPCPX from human adenosine A1 receptor expressed in CHO cell membranes at 1 uM after 90 mins by scintillation counting analysis; in short: as §1
T6 sequence (whole entry): T1 sequence (P30542 whole entry)

[9] = target: T7, Adenosine receptor A3 (Homo sapiens, UniProt P0DMS8); assay: Displacement of [125I]-ABMECA from human adenosine A3 receptor expressed in CHO cell membranes after 120 mins by scintillation counting analysis; in short: as §2
T7 sequence (P0DMS8 whole entry): T3 sequence (whole entry)

[10] = species: Homo sapiens; assay: Selectivity index, ratio of Ki for human adenosine A1 receptor to EC50 for human adenosine A2B receptor
[11] = species: Homo sapiens; assay: Selectivity index, ratio of Ki for human adenosine A2A receptor to EC50 for human adenosine A2B receptor
[12] = species: Homo sapiens; assay: Selectivity index, ratio of Ki for human adenosine A3 receptor to EC50 for human adenosine A2B receptor

SMILES: CCOc1ccc(-c2c(C#N)c(N)nc(SCc3ccn[nH]3)c2C#N)cc1
- Ki [1]: 21 nM
- inhibition [2]: 4%
- inhibition [3]: 18%
- EC50 [4]: 332 nM
- Efficacy [5]: 34%

SMILES: N#Cc1c(N)nc(SCc2csc(N)n2)c(C#N)c1-c1ccc(OCC2CC2)cc1
- Ki [1]: 140 nM
- inhibition [2]: 1%
- inhibition [3]: 1%
- inhibition [6]: inactive
- Efficacy [5]: 17%

SMILES: CC(C)COc1ccc(-c2c(C#N)c(N)nc(SCC(N)=O)c2C#N)cc1
- Ki [1]: 603 nM
- Ki [7]: 307 nM
- inhibition [3]: 9%
- Efficacy [5]: 1%

SMILES: CNC(=O)CSc1nc(N)c(C#N)c(-c2ccc(OCC3CC3)cc2)c1C#N
- inhibition [8]: 14%
- inhibition [2]: 1%
- inhibition [3]: 3%
- EC50 [4]: 94 nM
- Efficacy [5]: 63%

SMILES: N#Cc1c(N)nc(SCC(=O)NCO)c(C#N)c1-c1ccc(OCC2CC2)cc1
- inhibition [8]: 10%
- inhibition [2]: 1%
- inhibition [3]: 8%
- EC50 [4]: 182 nM
- Efficacy [5]: 57%

SMILES: N#Cc1c(N)nc(SCn2cncn2)c(C#N)c1-c1ccc(OCC2CC2)cc1
- inhibition [8]: 12%
- inhibition [2]: 1%
- inhibition [3]: 1%
- inhibition [6]: inactive
- Efficacy [5]: 1%

SMILES: COC(=O)c1cccc(CSc2nc(N)c(C#N)c(-c3ccc(OCC4CC4)cc3)c2C#N)c1
- Ki [1]: 66 nM
- inhibition [2]: 1%
- inhibition [3]: 4%
- EC50 [4]: 347 nM
- Efficacy [5]: 27%

SMILES: N#Cc1c(N)nc(SCc2cnc[nH]2)c(C#N)c1-c1ccc(OCC2CC2)cc1
- inhibition [8]: 1%
- inhibition [2]: 7%
- inhibition [3]: 1%
- EC50 [4]: 139 nM
- Efficacy [5]: 50%

SMILES: N#Cc1c(N)nc(SCc2ncn[nH]2)c(C#N)c1-c1ccc(OCC2CC2)cc1
- Ki [1]: 338 nM
- inhibition [2]: 1%
- inhibition [3]: 1%
- EC50 [4]: 51 nM
- Efficacy [5]: 50%

SMILES: N#Cc1c(N)nc2sc(C(N)=O)c(N)c2c1-c1ccc(OCC2CC2)cc1
- inhibition [8]: 19%
- inhibition [2]: 3%
- inhibition [3]: 13%
- Efficacy [5]: 1%

SMILES: C=CCOc1ccc(-c2c(C#N)c(N)nc(SCc3ccn[nH]3)c2C#N)cc1
- Ki [1]: 44 nM
- inhibition [2]: 8%
- inhibition [3]: 13%
- inhibition [6]: inactive
- Efficacy [5]: 7%

SMILES: C=C(C)COc1ccc(-c2c(C#N)c(N)nc(SCC(N)=O)c2C#N)cc1
- Ki [1]: 872 nM
- inhibition [2]: 31%
- inhibition [3]: 4%
- Efficacy [5]: 2%

SMILES: N#Cc1c(N)nc(SCC(N)=O)c(C#N)c1-c1ccc(OCC2CC2)cc1
- inhibition [8]: 31%
- inhibition [2]: 2%
- inhibition [3]: 8%
- EC50 [4]: 31 nM
- Efficacy [5]: 100%

SMILES: C=CCOc1ccc(-c2c(C#N)c(N)nc(SCC(N)=O)c2C#N)cc1
- Ki [1]: 323 nM
- inhibition [2]: 18%
- Ki [9]: 444 nM
- Efficacy [5]: 11%

SMILES: CCOc1ccc(-c2c(C#N)c(N)nc(SCC(=O)NC)c2C#N)cc1
- Ki [1]: 104 nM
- inhibition [2]: 8%
- Ki [9]: 834 nM
- EC50 [4]: 211 nM
- Efficacy [5]: 48%

SMILES: CC(=O)Nc1ccc(-c2c(C#N)c(N)nc(SCC(N)=O)c2C#N)cc1
- inhibition [8]: 17%
- Ki [7]: 572 nM
- Ki [9]: 742 nM
- EC50 [4]: 164 nM
- Efficacy [5]: 92%

SMILES: CCOc1ccc(-c2c(C#N)c(N)nc(SCC(N)=O)c2C#N)cc1
- Ki [1]: 345 nM
- inhibition [2]: 1%
- inhibition [3]: 20%
- EC50 [4]: 38 nM
- Efficacy [5]: 66%

SMILES: N#Cc1c(N)nc(SCC(=O)NO)c(C#N)c1-c1ccc(OCC2CC2)cc1
- Ki [1]: 536 nM
- inhibition [2]: 1%
- inhibition [3]: 31%
- Efficacy [5]: 20%

SMILES: N#Cc1c(N)nc(SCc2cccnc2)c(C#N)c1-c1ccc(OCC2CC2)cc1
- Ki [1]: 67 nM
- Ki [7]: 424 nM
- inhibition [3]: 19%
- Efficacy [5]: 1%

SMILES: N#Cc1c(N)nc(SCc2ccn[nH]2)c(C#N)c1-c1ccc(OCC2CC2)cc1
- Ki [1]: 552 nM
- inhibition [2]: 2%
- inhibition [3]: 6%
- EC50 [4]: 84 nM
- Efficacy [5]: 48%

SMILES: N#Cc1c(N)nc(SCc2cccc(C(N)=O)c2)c(C#N)c1-c1ccc(OCC2CC2)cc1
- Ki [1]: 83 nM
- inhibition [2]: 25%
- inhibition [3]: 1%
- EC50 [4]: 12.7 nM
- Efficacy [5]: 69%

SMILES: CCOc1ccc(-c2c(C#N)c(N)nc(SCc3ncc[nH]3)c2C#N)cc1
- Ki [1]: 8.2 nM
- Ki [7]: 221 nM
- Ki [9]: 85 nM
- EC50 [4]: 11.7 nM
- Efficacy [5]: 62%

SMILES: N#Cc1c(N)nc(SCc2ncc[nH]2)c(C#N)c1-c1ccc(OCC2CC2)cc1
- Ki [1]: 235 nM
- Ki [7]: 764 nM
- Ki [9]: 474 nM
- EC50 [4]: 9.5 nM
- Selectivity Index [10]: 25
- Selectivity Index [11]: 80
- Selectivity Index [12]: 50
- Efficacy [5]: 70%

SMILES: COC(=O)CSc1nc(N)c(C#N)c(-c2ccc(OCC3CC3)cc2)c1C#N
- inhibition [8]: 23%
- inhibition [2]: 1%
- inhibition [3]: 1%
- inhibition [6]: inactive
- Efficacy [5]: 1%

SMILES: N#Cc1c(N)nc(SCC2=NCCN2)c(C#N)c1-c1ccc(OCC2CC2)cc1
- Ki [1]: 483 nM
- inhibition [2]: 14%
- inhibition [3]: 6%
- inhibition [6]: inactive
- Efficacy [5]: 7%

SMILES: N#Cc1c(N)nc(SCC(N)=O)c(C#N)c1-c1ccc(OCC2CCC2)cc1
- inhibition [8]: 1%
- inhibition [2]: 5%
- inhibition [3]: 1%
- inhibition [6]: inactive
- Efficacy [5]: 5%

SMILES: N#Cc1c(N)nc(SCc2nc3ccccc3[nH]2)c(C#N)c1-c1ccc(OCC2CC2)cc1
- inhibition [8]: 21%
- inhibition [2]: 6%
- inhibition [3]: 1%
- inhibition [6]: inactive
- Efficacy [5]: 12%

SMILES: N#Cc1c(N)nc(SCc2nnn[nH]2)c(C#N)c1-c1ccc(OCC2CC2)cc1
- inhibition [8]: 3%
- inhibition [2]: 1%
- inhibition [3]: 1%
- inhibition [6]: inactive
- Efficacy [5]: 25%
